Assay results of several laboratories.
Lines come from different studies, so protocols differ.
RPS6KA3: Ribosomal protein S6 kinase alpha-3 (RPS6KA3, Homo sapiens, UniProt P51812)
RPS6KA3 C-terminal kinase domain: Ribosomal protein S6 kinase alpha-3, C-terminal kinase domain (RPS6KA3, Homo sapiens, UniProt P51812)
RPS6KA3 N-terminal kinase domain: Ribosomal protein S6 kinase alpha-3, N-terminal kinase domain (RPS6KA3, Homo sapiens, UniProt P51812)

| SMILES | target | observed | action | technique | concentration | quantity | value |
| --- | --- | --- | --- | --- | --- | --- | --- |
| O=C(Nc1cnn(-c2csc(C(=O)NC3COC3)c2)c1)Nc1c(F)cccc1Cl | RPS6KA3 | enzyme activity | inhibitor |  | 5 µM | remaining activity | 79.9% |
| O=C(O)c1cc(-c2ccc(C3CCNCC3)cc2)c2ccc(-c3ccc(C(F)(F)F)cc3)cc2c1 | RPS6KA3 C-terminal kinase domain | cell-free assay |  | competition with immobilised ligand | 1 µM | remaining binding | 80% |
| CC1CCCN1c1nccc(-c2cnn3ncccc23)n1 (centres unmarked) | RPS6KA3 C-terminal kinase domain | binding |  | competition with immobilised ligand | 1 µM | remaining binding | 100% |
| CNC(=O)c1cc(Oc2ccc(NC(=O)Nc3ccc(Cl)c(C(F)(F)F)c3)cc2)ccn1 | RPS6KA3 | enzyme activity | inhibitor |  | 0.3 µM | inhibition | 22% |
| FC(F)(F)Oc1cccc(-c2cnc3ccc(-c4ccncc4)nn23)c1 | RPS6KA3 | enzyme activity | inhibitor | radiometric | 1 µM | activity vs control | 105% |
| COc1cc(Nc2c(C#N)cnc3cc(OCCCN4CCN(C)CC4)c(OC)cc23)c(Cl)cc1Cl | RPS6KA3 | cell-free assay |  |  | 0.5 µM | remaining signal | 80.1% |
| CCCOc1ccc([C@H]2[C@H](C(=O)O)[C@@H](c3ccc4c(c3)OCO4)CN2CC(=O)Nc2c(CC)cccc2CC)cc1 | RPS6KA3 C-terminal kinase domain | cell-free assay |  | competition with immobilised ligand | 1 µM | remaining binding | 73% |
| C[C@@H]1CCN(c2nccc(-c3cnn4ncccc34)n2)C1 | RPS6KA3 N-terminal kinase domain | binding |  | competition with immobilised ligand | 1 µM | remaining binding | 74% |
| Cc1ccc(C(=O)Nc2ccc(CN3CCN(C)CC3)c(C(F)(F)F)c2)cc1C#Cc1cnc2cccnn12 | RPS6KA3 | enzyme activity | inhibitor |  | 23.5 nM | activity vs control | 82% |
| Oc1cccc(-c2nc(N3CCOCC3)c3oc4ncccc4c3n2)c1 | RPS6KA3 | enzyme activity | inhibitor |  | 10 µM | remaining activity | 96% |
| COc1cc2ncnc(Nc3ccc(Oc4ccccc4)cc3C)c2cc1OC | RPS6KA3 | enzyme activity | inhibitor |  | 1 µM | inhibition | -8% |
| Cc1ccc(Nc2nccc(N(C)c3ccc4c(C)n(C)nc4c3)n2)cc1S(N)(=O)=O | RPS6KA3 | enzyme activity | inhibitor |  | 0.3 µM | inhibition | 31% |
| c1ccc(CNc2nc(N3CCOc4ccccc43)nc3c2CCCC3)cc1 | RPS6KA3 N-terminal kinase domain | target engagement in cells | inhibitor | chemoproteomics | 20 mM | inhibition | 3.3% |
| C[C@@H]1CCN(C(=O)CC#N)C[C@@H]1N(C)c1ncnc2[nH]ccc12 | RPS6KA3 | cell-free assay | inhibitor |  | 0.5 µM | remaining signal | 97% |
| Cc1ccc(C(=O)NCc2ccsc2)cc1C#Cc1cn(C(C)C)c2ncnc(N)c12 | RPS6KA3 | enzyme activity | inhibitor |  | 1 µM | activity vs control | 92% |
| CN(C)c1nccc(-c2cnc3ncccn23)n1 | RPS6KA3 N-terminal kinase domain | binding |  | competition with immobilised ligand | 1 µM | remaining binding | 70% |
| CN(C)C1CCN(CC#Cc2nn(C3CCCC3)c3nc(NCc4ccccc4)ncc23)C1 (centres unmarked) | RPS6KA3 | enzyme activity | inhibitor | FRET | 10 µM | inhibition | 15% |
| COc1ccc2c(c1)O[C@@H](c1ccc(OC)c(OC)c1)C[C@H]2NC(=O)C1(c2ccc3c(c2)OC(F)(F)O3)CC1 | RPS6KA3 C-terminal kinase domain | cell-free assay |  | competition with immobilised ligand | 1 µM | remaining binding | 100% |
| O=C(Nc1cnn(-c2csc(C(=O)NC3COC3)c2)c1)Nc1ccccc1Cl | RPS6KA3 | enzyme activity | inhibitor |  | 5 µM | remaining activity | 101% |
| COc1cc(Nc2cnc(C#N)c(O[C@H](C)CN(C)C)n2)ncc1-c1cnn(C)c1 | RPS6KA3 | enzyme activity | inhibitor | radiometric | 10 µM | remaining activity | 34% |
| CN(c1nccc(-c2cnn3ncccc23)n1)C1CC1 | RPS6KA3 C-terminal kinase domain | binding |  | competition with immobilised ligand | 1 µM | remaining binding | 100% |

| SMILES | target | observed | action | technique | concentration | quantity | value |
| --- | --- | --- | --- | --- | --- | --- | --- |
| Cc1cnc(NC2CCOCC2)nc1-n1cnc(C(=O)NC(CN)c2cc(F)cc(Cl)c2)c1 (centres unmarked) | RPS6KA3 | enzyme activity | inhibitor | radiometric | 1 µM | remaining activity | 21% |
| CC/C(=N\NC(=O)C(C)Nc1ccccc1)c1ccc(O)c(C)c1O (centres unmarked) | RPS6KA3 | enzyme activity | inhibitor |  | 0.1 µM | inhibition | 45.7% |
| CCN(CC)c1ccc(C2=NNC(=O)CC2C)cc1[N+](=O)[O-] (centres unmarked) | RPS6KA3 | enzyme activity | inhibitor |  | 10 µM | remaining activity | 100% |
| CCN(CC)CCNC(=O)c1c(C)[nH]c(/C=C2\C(=O)Nc3ccc(F)cc32)c1C | RPS6KA3 | cell-free assay |  |  | 0.5 µM | remaining signal | 35.5% |
| N[C@@H]1CCN(c2nccc(-c3cnn4ncccc34)n2)C1 | RPS6KA3 N-terminal kinase domain | binding |  | competition with immobilised ligand | 1 µM | remaining binding | 100% |
| C[C@H](NC(=O)c1cnc2n1[C@](C)(Cc1ccc(C#N)cc1)C(=O)N2c1cc(Cl)c(F)c(Cl)c1)C(=O)NC1(c2ccccn2)CC1 | RPS6KA3 C-terminal kinase domain | cell-free assay |  | competition with immobilised ligand | 1 µM | remaining binding | 100% |
| Nc1nc(NC2CCCCC2)sc1C(=O)c1ccccc1 | RPS6KA3 | enzyme activity | inhibitor |  | 10 µM | remaining activity | 85% |
| CNc1cccc2cc(C(=O)Nc3ccc(C(=O)O)cc3)c(=O)[nH]c12 | RPS6KA3 | enzyme activity | inhibitor |  | 10 µM | inhibition | 2.2% |
| Cn1cncc1C1=CN(c2ncnc3[nH]cnc23)CCS1 | RPS6KA3 | enzyme activity | inhibitor | radiometric | 50 nM | inhibition | 12.3% |
| CC(C)(C)c1nc2c(s1)c1nc(N)ncc1c1ccc(NS(=O)(=O)c3c(F)cccc3F)c(F)c12 | RPS6KA3 | enzyme activity | inhibitor | radiometric | 1 µM | remaining activity | 90% |
| COc1cc(/C=C/C(=O)CC(=O)/C=C/c2ccc(O)c(OC)c2)ccc1O | RPS6KA3 | enzyme activity | inhibitor |  | 1 µM | activity vs control | 66% |
| CN(C)C(=O)Cn1cc(-c2nc([C@@](C)(c3ccc(-c4cnc(N)nc4)cc3)C3CC3)no2)cn1 | RPS6KA3 N-terminal kinase domain | cell-free assay |  | competition with immobilised ligand | 1 µM | remaining binding | 83% |
| O=C1NC(=O)c2cc(Nc3ccc(F)cc3)c(Nc3ccc(F)cc3)cc21 | RPS6KA3 | cell-free assay |  |  | 0.5 µM | remaining signal | 118% |
| CC1=C(C#N)[C@@H](c2ccc3[nH]nc(C)c3c2)C(C#N)=C(c2ccc(Cl)cc2)N1 | RPS6KA3 C-terminal kinase domain | cell-free assay |  | competition with immobilised ligand | 1 µM | remaining binding | 86.2% |
| CC(C)(O)[C@H]1CC[C@H](Nc2ccc3ncc(-c4cccc(C(F)(F)F)c4)n3n2)CC1 | RPS6KA3 | enzyme activity | inhibitor |  | 1 µM | remaining activity | 90.6% |
| CNCc1ccccc1-c1csc([C@H](C)Nc2nc(C)nc3cc(OC)c(OC)cc23)c1 | RPS6KA3 C-terminal kinase domain | cell-free assay |  | competition with immobilised ligand | 1 µM | remaining binding | 78% |
| COc1ccnn2ncc(-c3ccnc(N(C)C)n3)c12 | RPS6KA3 C-terminal kinase domain | binding |  | competition with immobilised ligand | 1 µM | remaining binding | 100% |
| Nc1ncnc2occ(-c3ccc(NC(=O)Nc4cc(C(F)(F)F)ccc4F)cc3)c12 | RPS6KA3 N-terminal kinase domain | cell-free assay | inhibitor |  | 20 µM | remaining signal | 0.4% |
| F[C@@H]1CCN(c2nccc(-c3cnn4ncccc34)n2)C1 | RPS6KA3 C-terminal kinase domain | binding |  | competition with immobilised ligand | 1 µM | remaining binding | 100% |
| COCCOc1nc(-c2ccc(Cl)nc2)nc2c1CN(C(=O)c1ncn3ccccc13)CC2 | RPS6KA3 N-terminal kinase domain | cell-free assay |  | competition with immobilised ligand | 0.1 µM | remaining binding | 100% |
